Activity calls are given as the source filed them. No cut-off for these calls is given here.
How the values were obtained:
[1] = system: Escherichia coli; experiment: Antibacterial activity against Escherichia coli K12 assessed as bacterial growth inhibition at 32 ug/ml measured after 16 hrs by broth microdilution method; assay type: functional, organism-based; details: K-12
In short: (§1)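 Broth microdilution in Mueller Hinton broth, triplicate. Direct colony suspension at 1.5 x 10^8 CFU/mL diluted to ~10^5 CFU/mL. Serial dilutions made from DMSO stocks at 1 mg/mL; vancomycin positive control, blank medium negative control. Incubated 16 h at optimum temperature. MIC is the lowest concentration without visible growth at 600 nm; mean of triplicate determinations.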

[2] = system: Candida albicans; experiment: Antifungal activity against Candida albicans ATCC 90028 assessed as fungal growth inhibition at 32 ug/ml measured after 16 hrs by broth microdilution method; assay type: functional, organism-based
[3] = system: Escherichia coli; experiment: Antibacterial activity against Escherichia coli ATCC 25922 assessed as bacterial growth inhibition at 32 ug/ml measured after 16 hrs by broth microdilution method; assay type: functional, organism-based
[4] = system: Acinetobacter baumannii; experiment: Antibacterial activity against Acinetobacter baumannii ATCC 19606 assessed as bacterial growth inhibition at 32 ug/ml measured after 16 hrs by broth microdilution method; assay type: functional, organism-based; details: ATCC 19606 = CIP 70.34 = JCM 6841
[5] = system: Staphylococcus aureus; experiment: Antibacterial activity against methicillin-resistant Staphylococcus aureus ATCC 43300 assessed as bacterial growth inhibition at 32 ug/ml measured after 16 hrs by broth microdilution method; assay type: functional, organism-based
[6] = system: Pseudomonas aeruginosa; experiment: Antibacterial activity against Pseudomonas aeruginosa ATCC 27853 assessed as bacterial growth inhibition at 32 ug/ml measured after 16 hrs by broth microdilution method; assay type: functional, organism-based
[7] = Mutagenicity in Drosophila melanogaster somatic cells assessed as frequency of clone formation in ST crosses at 0.25 to 1 mM by SMART assay; assay type: ADME; details: 1000 µM
In short: (§2)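 Drosophila SMART wing-spot assay, ST and HB crosses. Third-instar larvae (72 ± 4 h) placed on hydrated instant mashed potato medium containing compound at 0.25, 0.5 or 1.0 mM final. Negative control: water with 1% Tween-80 and 3% ethanol. Statistics by Frei and Würgler two-sided U test, P≤0.05.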

[8] = Mutagenicity in Drosophila melanogaster somatic cells assessed as frequency of clone formation in HB crosses at 0.25 to 1 mM by SMART assay; assay type: ADME; details: 1000 µM; in short: as §2
[9] = system: Chlamydia trachomatis; experiment: Anti-chlamydial activity against Chlamydia trachomatis Serovar LGV-L2 infected in Hep2 cells assessed as inhibition of chlamydial inclusion at 50 ug/ml treated at 8 hrs post infection and measured at 24 hrs post-infection by immunofluorescence assay; assay type: functional, organism-based
In short: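 HEp-2 cells infected with C. trachomatis serovar L2. Compounds at 50 μg/mL added 8 hpi; inclusion number and size assessed by immunofluorescence at 24 hpi against untreated cells. Cell morphology and viability checked by phase-contrast microscopy.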

[10] = Toxicity in Drosophila melanogaster assessed as survival rate at 0.25 to 1 mM; details: 1000 µM
In short: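 Drosophila SMART assay using third-instar larvae (72 ± 4 h) from ST and HB crosses. Larvae exposed in hydrated instant mashed-potato medium at 0.25, 0.5 and 1.0 mM final. Vehicle control: water with 1% Tween-80 and 3% ethanol. Survival of treated groups compared statistically with the vehicle control.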

[11] = system: Cryptococcus neoformans; experiment: Antifungal activity against Cryptococcus neoformans var. grubii H99 ATCC […] as fungal growth inhibition at 32 ug/ml measured after 16 hrs by broth microdilution method; assay type: functional, organism-based; details: var. grubii H99 ATCC 208821
[12] = system: Klebsiella pneumoniae; experiment: Antibacterial activity against Klebsiella pneumoniae ATCC 700603 assessed as bacterial growth inhibition at 32 ug/ml measured after 16 hrs by broth microdilution method; assay type: functional, organism-based
[13] = system: HeLa 229; experiment: Cytotoxicity against human HeLa 229 cells assessed as cell viability at 50 ug/ml after 24 hrs by CCK-8 assay relative to control; assay type: cell-based; details: hela 229, 24 h
In short: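 HeLa 229 cells kept in DMEM with 10% FBS and 1% penicillin/streptomycin at 37 °C, 5% CO2. Seeded at 5000 cells/well and dosed next day at 50 μg/mL in triplicate for 24 h, against DMSO-matched controls. CCK-8 reagent added for 2 h, then corrected absorbance read at 450 nm.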

[14] = system: Staphylococcus aureus; experiment: Antibacterial activity against Staphylococcus aureus JE2 assessed as bacterial growth inhibition at 32 ug/ml measured after 16 hrs by broth microdilution method; assay type: functional, organism-based; in short: as §1
[15] = system: Chlamydia trachomatis; experiment: (§3) Anti-Chlamydial activity against Chlamydia trachomatis Serovar LGV-L2 infected in Hep2 cells assessed as reduction in size and number of chlamydial inclusion at 1 ug/ml treated at 8 hrs post-infection and 24 hrs later re-infecting fresh Hep2 cells monolayer with infected cells and measured at 24 hrs post re-infection by immunofluorescence staining based microscopy analysis; assay type: functional, organism-based
In short: (§4)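 HEp-2 cells in DMEM with 10% FBS, infected with C. trachomatis L2 at MOI 1. Compounds added 8 hpi in triplicate; DMSO stocks at 50 mg/mL. At 24 hpi lysates collected in sucrose storage medium, frozen at −80 °C, and used to infect fresh HEp-2 monolayers in 10-fold dilutions. After 24 h, stained with goat anti-MOMP and Alexa488 secondary. Inclusions counted in 15 fields at 20x; IFU = mean count per field corrected for dilution.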

[16] = system: Chlamydia trachomatis; experiment: as §3, with “4” for “1”; assay type: functional, organism-based; in short: as §4
[17] = system: Chlamydia trachomatis; experiment: as §3, with “Anti-chlamydial” for “Anti-Chlamydial”, “in” for “in size and number of”, “inclusion growth by measuring appearance of small and irregular inclusions” for “inclusion”, “128” for “1”; assay type: functional, organism-based; in short: as §4
[18] = system: Chlamydia trachomatis; experiment: (§5) Activation of recombinant Chlamydia trachomatis Serovar LGV-L2 C-terminal 6xhis-tagged ClpP1/ClpP2 dimer expressed in Escherichia coli assessed as induction of casein degradation at 0.1 to 1 uM using FITC-labelled casein as substrate pretreated with enzyme for 30 mins followed by substrate addition and measured every 3 mins for 3 hrs in absence of AAA+ chaperone by fluorescence based tecan-plate reader assay
In short: (§6)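 Recombinant C-terminal His6-tagged ClpP, expressed in a clpAPX-null E. coli strain and purified (mammalian ClpP without mitochondrial signal, codon-optimized). ClpP at 1 or 0.1 μM (E. coli), 1 μM (human, mouse) or 6 μM (chlamydial ClpP1 and ClpP2) preincubated with compound or DMSO, 30 min, 32 °C, in HEPES pH 7.6/KCl/MgCl2/DTT/glycerol buffer. 20 μM FITC-casein then added. Fluorescence (ex 490/em 525 nm) read every 3 min for 3 h. At least three runs on at least two protein preparations.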

[19] = as §5, with “human” for “Chlamydia trachomatis Serovar LGV-L2”, “6xHis-tagged ClpP” for “6xhis-tagged ClpP1/ClpP2 dimer”; in short: as §6
[20] = target: ATP-dependent Clp protease proteolytic subunit (Escherichia coli (strain K12)) (UniProt P0A6G7); experiment: as §5, with “recombinant” for “recombinant Chlamydia trachomatis Serovar LGV-L2 C-terminal 6xhis-tagged ClpP1/ClpP2 dimer expressed in”, “coli ClpP” for “coli”; in short: as §6
[21] = system: Chlamydia trachomatis; experiment: as §5, with “ClpP1” for “ClpP1/ClpP2 dimer”, “absence” for “absence of AAA+”; in short: as §6
[22] = as §5, with “mouse” for “Chlamydia trachomatis Serovar LGV-L2”, “6xHis-tagged ClpP” for “6xhis-tagged ClpP1/ClpP2 dimer”; in short: as §6
[23] = system: Chlamydia trachomatis; experiment: as §5, with “ClpP2” for “ClpP1/ClpP2 dimer”; in short: as §6

Chain of ATP-dependent Clp protease proteolytic subunit (Escherichia coli (strain K12)) (P0A6G7 whole entry): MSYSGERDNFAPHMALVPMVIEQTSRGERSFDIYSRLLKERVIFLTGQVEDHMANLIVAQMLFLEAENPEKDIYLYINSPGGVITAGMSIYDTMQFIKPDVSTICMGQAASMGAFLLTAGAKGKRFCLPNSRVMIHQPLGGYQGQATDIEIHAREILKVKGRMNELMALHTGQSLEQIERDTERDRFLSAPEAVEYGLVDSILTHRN

SMILES | inhibition [1] | inhibition [2] | inhibition [3] | inhibition [4] | inhibition [5] | inhibition [6] | inhibition [9] | inhibition [11] | inhibition [12] | inhibition [14] | other results
CC(C)(C(=O)NCCSc1ccc(Cl)cc1)S(=O)(=O)c1ccc(C(F)(F)F)cn1 | inactive | inactive | inactive | inactive | inactive | inactive | inactive | inactive | inactive | inactive | Activity [7]: Non-Toxic; Activity [8]: Non-Toxic; Activity [10]: Non-Toxic; Activity [13]: < 65%
C[C@H]1c2cccc(O)c2C(=O)C2=C(O)[C@]3(O)C(=O)C(C(N)=O)=C(O)[C@@H](N(C)C)[C@@H]3[C@@H](O)[C@@H]21 |  |  |  |  |  |  |  |  |  |  | inhibition [15]: Active
CC[C@H]1OC(=O)[C@H](C)[C@@H](O[C@H]2C[C@@](C)(OC)[C@@H](O)[C@H](C)O2)[C@H](C)[C@@H](O[C@@H]2O[C@H](C)C[C@H](N(C)C)[C@H]2O)[C@](C)(O)C[C@@H](C)CN(C)[C@H](C)[C@@H](O)[C@]1(C)O |  |  |  |  |  |  |  |  |  |  | inhibition [16]: Active
CN[C@@H]1[C@H](O)[C@H](NC)[C@H]2O[C@@]3(O)C(=O)C[C@@H](C)O[C@H]3O[C@@H]2[C@H]1O |  |  |  |  |  |  |  |  |  |  | inhibition [17]: Active
CC(C)(C(=O)NCCCc1ccccc1)S(=O)(=O)c1ccccc1 | inactive | inactive | inactive | inactive | inactive | inactive | inactive | inactive | inactive | inactive | Activity [18]: Active; Activity [19]: Not Active; Activity [20]: inactive; Activity [21]: Active; Activity [22]: Not Active; Activity [23]: Active

From ChEMBL document CHEMBL4342502, “Synthesis and Antichlamydial Activity of Molecules Based on Dysregulators of Cylindrical Proteases” (J Med Chem, 2020)
